Source: article PMC7034990 (Science Advances, 2020)

Key:
[1] = biological target: F508del-CFTR in CFBE41o− cells (Homo sapiens, UniProt P13569, DEL508-508); experiment: Thermoaggregation assay of mutant CFTR in cell lysates; format: cell-based; conditions: lysates heat-denatured at 28° to 70°C; ARN23765 1 nM, VX-809 1 μM
Procedure, shortened: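 F508del-CFTR CFBE41o− cells were treated 24 h; wild-type CFTR CFBE41o− cells were run in parallel. Confluent cells received cycloheximide (150 μg/ml) for 2 h, were lysed in RIPA on ice and cleared at 15,000g, 10 min, 4°C. Lysate (50 μg) was heated 15 min at 28–70°C. Aggregates were removed at 15,000g, 15 min, 4°C; soluble CFTR was immunoblotted and normalised to HSP90AB1.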

[2] = test system: F508del-CFTR CFBE41o− cells; experiment: HS-YFP assay in CFBE41o− cells expressing F508del-CFTR; format: cell-based
[3] = biological target: ABC-B1 (MDR1, P-glycoprotein) (Homo sapiens, UniProt P08183); experiment: ABC transporter inhibition, ABC-B1; format: in vitro ADME
ABC-B1 (MDR1, P-glycoprotein), sequence (P08183 whole entry, species assumed): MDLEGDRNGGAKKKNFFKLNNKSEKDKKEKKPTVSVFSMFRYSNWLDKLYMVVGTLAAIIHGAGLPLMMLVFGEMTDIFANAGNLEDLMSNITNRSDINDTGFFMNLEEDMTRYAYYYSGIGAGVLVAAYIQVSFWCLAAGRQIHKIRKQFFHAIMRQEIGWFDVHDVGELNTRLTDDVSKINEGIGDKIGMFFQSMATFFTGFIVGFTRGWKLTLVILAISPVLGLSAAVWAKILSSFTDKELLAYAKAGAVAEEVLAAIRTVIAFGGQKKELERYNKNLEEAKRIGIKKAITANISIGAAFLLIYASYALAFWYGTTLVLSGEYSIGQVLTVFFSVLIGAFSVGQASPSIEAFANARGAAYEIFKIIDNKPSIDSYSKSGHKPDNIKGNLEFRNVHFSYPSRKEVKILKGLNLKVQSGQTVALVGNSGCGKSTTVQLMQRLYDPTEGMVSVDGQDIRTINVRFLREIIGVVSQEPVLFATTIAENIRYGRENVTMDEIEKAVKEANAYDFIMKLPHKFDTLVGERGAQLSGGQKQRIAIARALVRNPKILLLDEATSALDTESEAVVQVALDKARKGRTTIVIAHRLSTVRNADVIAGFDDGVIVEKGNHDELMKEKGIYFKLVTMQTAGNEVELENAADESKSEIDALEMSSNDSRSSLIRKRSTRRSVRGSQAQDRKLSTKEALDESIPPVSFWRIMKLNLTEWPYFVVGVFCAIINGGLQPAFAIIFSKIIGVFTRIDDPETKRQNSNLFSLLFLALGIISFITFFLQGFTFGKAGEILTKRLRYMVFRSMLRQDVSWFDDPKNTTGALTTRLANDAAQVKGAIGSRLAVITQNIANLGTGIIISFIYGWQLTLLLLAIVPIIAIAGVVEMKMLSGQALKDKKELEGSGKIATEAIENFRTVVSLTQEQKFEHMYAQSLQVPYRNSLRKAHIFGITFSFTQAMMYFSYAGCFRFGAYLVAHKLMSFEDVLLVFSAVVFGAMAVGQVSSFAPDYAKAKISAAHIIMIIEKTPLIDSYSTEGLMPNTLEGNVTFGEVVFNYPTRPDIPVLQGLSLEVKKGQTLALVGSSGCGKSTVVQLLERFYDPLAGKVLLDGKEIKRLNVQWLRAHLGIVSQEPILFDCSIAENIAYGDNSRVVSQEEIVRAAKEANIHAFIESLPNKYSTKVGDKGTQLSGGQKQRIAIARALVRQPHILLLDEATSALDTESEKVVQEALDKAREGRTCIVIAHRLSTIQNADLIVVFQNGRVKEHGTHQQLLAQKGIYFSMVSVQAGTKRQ

## CN(C(=O)c1cccc(-n2nc(C(F)(F)F)c3c2[C@@H](Oc2ccc(C(=O)O)cc2)CCC3)c1)c1ccc2c(c1)OC(F)(F)O2 [ARN23765]
[1]
  resistance to thermoaggregation of mature CFTR: significantly increased the resistance to thermoaggregation of mature CFTR
[2]; CFBE41o− cells, VX-809 1 μM, ARN23765 10 nM, or both
  F508del-CFTR activity (QR) of the ARN23765/VX-809 combination: no additive effect
[2]; Homo sapiens, CFBE41o-, 24 h
  EC50: 0.4 nM
[3]
  inhibition at 10 µM: 13%
